Experimental data: ChEMBL document CHEMBL1158389, “Highly twisted adamantyl arotinoids: synthesis, antiproliferative effects and RXR transactivation profiles” (Eur J Med Chem, 2009)
Active and inactive are the calls of the source. The rule behind the calls is not given here.

Key:
[1] = test system: MDA-MB-468; experiment: Antiproliferative activity against human MDA-MB-468 cells at 4 uM after 48 hrs by MTT assay; assay type: functional; conditions: MDA-MB-468, 48 h
In short: (§1)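 Epithelial cancer lines came from ATCC and were seeded the day before in complete medium: PC-3, SkOV3 and A549 at 3,000/well; MiaPaCa-2 and BxPC-3 at 4,000; T-47D and MDA-MB-468 at 5,000. Medium was switched to 0.5% FBS just before exposure to 4 μM. Read-out was MTT (4 h, 37 °C), SDS/HCl solubilisation, A595 minus cell-free blank. Growth inhibition was taken versus DMSO (≤0.1% v/v) controls, ≥2 experiments in triplicate.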

[2] = test system: A549; experiment: Antiproliferative activity against human A549 cells at 4 uM after 72 hrs by MTT assay; assay type: functional; conditions: A549, 72 h; in short: as §1
[3] = test system: MIA PaCa-2; experiment: Antiproliferative activity against human MIAPaCa2 cells at 4 uM after 48 hrs by MTT assay; assay type: functional; conditions: MIA PaCa-2, 48 h; in short: as §1
[4] = test system: SK-OV-3; experiment: Antiproliferative activity against human SKOV3 cells at 4 uM after 48 hrs by MTT assay; assay type: functional; conditions: SK-OV-3, 48 h; in short: as §1
[5] = target: T1, Retinoic acid receptor alpha (Homo sapiens) (UniProt P10276); experiment: Inhibition of transactivation activity of Gal4-LBD fused human RARalpha (156 to 454) transfected in atRA-stimulated african green monkey CV1 cells at 0.2 uM after 6 hrs by Dual-light chemiluminescent assay; assay type: cell-based; conditions: CV-1, 0.2 uM
T1 sequence (whole entry): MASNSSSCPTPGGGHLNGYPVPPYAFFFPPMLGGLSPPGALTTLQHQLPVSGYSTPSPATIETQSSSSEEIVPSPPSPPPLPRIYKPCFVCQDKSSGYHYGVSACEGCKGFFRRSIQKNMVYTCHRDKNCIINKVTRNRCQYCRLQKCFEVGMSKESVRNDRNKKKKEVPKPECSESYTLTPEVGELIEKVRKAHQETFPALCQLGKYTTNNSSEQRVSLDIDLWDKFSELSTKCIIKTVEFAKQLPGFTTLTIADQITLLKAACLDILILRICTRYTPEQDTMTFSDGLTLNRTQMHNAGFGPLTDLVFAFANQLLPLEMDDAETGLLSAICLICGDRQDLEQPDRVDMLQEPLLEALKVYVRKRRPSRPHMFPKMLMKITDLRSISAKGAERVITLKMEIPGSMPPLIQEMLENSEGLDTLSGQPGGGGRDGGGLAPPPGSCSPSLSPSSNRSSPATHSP
In short: (§2)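 Gal4 DBD (1–147) was fused to hRARα (156–462) or hRARβ (169–448) LBD. CV-1 cells (20,000/well) were co-transfected with 10 ng Gal4-LBD, 100 ng UAS-luciferase and 25 ng β-gal vector. After 16 h the medium was replaced with medium containing 5% charcoal-treated FBS. Cells got atRA plus test compound at 10-, 40- or 200-fold excess (0.2, 0.8, 4 μM) for 6 h. Luciferase and β-galactosidase were read by chemiluminescence.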

[6] = target: T1, Retinoic acid receptor alpha (Homo sapiens); experiment: Inhibition of transactivation activity of Gal4-LBD fused human RARalpha (156 to 454) transfected in atRA-stimulated african green monkey CV1 cells at 4 uM after 6 hrs by Dual-light chemiluminescent assay; assay type: cell-based; conditions: CV-1; in short: as §2
[7] = target: T2, Retinoic acid receptor beta (Homo sapiens) (UniProt P10826); experiment: Transactivation of Gal4-LBD fused human RARbeta (169 to 448) transfected in african green monkey CV1 cells assessed as luciferase activity at 2 uM after 6 hrs by Dual-light chemiluminescent assay; assay type: cell-based; conditions: CV-1
T2 sequence (whole entry): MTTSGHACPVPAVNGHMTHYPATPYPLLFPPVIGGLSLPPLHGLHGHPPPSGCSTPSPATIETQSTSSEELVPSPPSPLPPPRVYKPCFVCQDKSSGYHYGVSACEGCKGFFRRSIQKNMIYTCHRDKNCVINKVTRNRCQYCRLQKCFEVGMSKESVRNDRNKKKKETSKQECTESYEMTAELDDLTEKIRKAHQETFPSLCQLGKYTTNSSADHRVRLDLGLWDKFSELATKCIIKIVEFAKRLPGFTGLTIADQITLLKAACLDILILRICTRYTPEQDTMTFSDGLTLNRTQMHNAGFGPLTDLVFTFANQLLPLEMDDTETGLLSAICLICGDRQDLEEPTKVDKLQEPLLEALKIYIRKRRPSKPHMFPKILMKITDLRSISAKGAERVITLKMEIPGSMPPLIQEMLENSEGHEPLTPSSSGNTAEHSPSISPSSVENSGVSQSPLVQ
In short: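 Transfected CV-1 cells carried Gal4-LBD constructs: hRARα 156–462, hRARβ 169–448, hRARγ 178–454 or mRXRα 218–467. Transfection used 10 ng Gal4-LBD, 100 ng UAS-luciferase and 25 ng β-gal vector. After 16 h the medium was changed to 5% charcoal-treated FBS. Cells were stimulated with 2 μM analog for 6 h (RARα, RARβ, RXRα) or 20 h (RARγ). Reference agonists were 1 μM atRA (RARα) and 1 μM 9cRA (RXRα). Luciferase and β-galactosidase were read by chemiluminescence.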

[8] = target: T3, Retinoic acid receptor gamma (Homo sapiens) (UniProt P13631); experiment: Inhibition of transactivation activity of Gal4-LBD fused human RARgamma (178 to 454) transfected in atRA-stimulated african green monkey CV1 cells at 4 uM after 20 hrs by Dual-light chemiluminescent assay; conditions: CV-1
T3 sequence (whole entry): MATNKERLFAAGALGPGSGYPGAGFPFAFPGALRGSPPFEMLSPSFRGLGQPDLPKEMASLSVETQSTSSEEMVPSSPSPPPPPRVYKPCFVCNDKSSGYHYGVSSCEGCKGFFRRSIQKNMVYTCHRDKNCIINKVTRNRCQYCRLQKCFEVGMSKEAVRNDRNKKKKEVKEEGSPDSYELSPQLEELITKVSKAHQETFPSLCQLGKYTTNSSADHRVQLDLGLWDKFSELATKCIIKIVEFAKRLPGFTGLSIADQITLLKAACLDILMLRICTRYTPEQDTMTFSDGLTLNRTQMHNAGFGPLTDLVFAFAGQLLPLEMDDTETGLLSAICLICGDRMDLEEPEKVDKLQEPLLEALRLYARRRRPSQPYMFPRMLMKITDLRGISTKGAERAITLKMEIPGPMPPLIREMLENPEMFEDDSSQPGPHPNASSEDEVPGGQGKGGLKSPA

[9] = test system: BXPC-3; experiment: Antiproliferative activity against human BxPC3 cells at 4 uM after 48 hrs by MTT assay; assay type: functional; conditions: BXPC-3, 48 h; in short: as §1
[10] = target: T2, Retinoic acid receptor beta (Homo sapiens); experiment: Inhibition of transactivation activity of Gal4-LBD fused human RARbeta (169 to 448) transfected in atRA-stimulated african green monkey CV1 cells at 4 uM after 6 hrs by Dual-light chemiluminescent assay; assay type: cell-based; conditions: CV-1; in short: as §2
[11] = test system: PC-3; experiment: Antiproliferative activity against human PC3 cells at 4 uM after 48 hrs by MTT assay; assay type: functional; conditions: PC-3, 48 h; in short: as §1

inhibition [5] | inhibition [6] [%] | Activity [7] | Activity [8] | Activity [10] | SMILES | inhibition at 4 µM [1] [%] | inhibition at 4 µM [2] [%] | inhibition at 4 µM [3] [%] | inhibition at 4 µM [4] [%] | inhibition at 4 µM [9] [%] | inhibition at 4 µM [11] [%]
inactive | 27 | inactive | inactive | inactive | COCCOCOc1cc(C)c(-c2ccc3cc(C(=O)O)ccc3c2Cl)cc1C12CC3CC(CC(C3)C1)C2 | 49.9 | 88.1 | 63.7 | 71.2 | 70.2 | 97.6
inactive | 43.7 | inactive | inactive | inactive | COCCOCOc1cc(C)c(-c2ccc(CC(=O)O)cc2Cl)cc1C12CC3CC(CC(C3)C1)C2 | 25.3 | 7.9 | 6.3 | 19.1 | 14 | 52.2
